Compound activity (PubChem BioAssay)
Sampled rows, rich in hits. Any-hit rate of the full collection: about 3.1%.
CSC inhib = blocks cancer stem cells; inhibition, % at 7.5 µM; 300,000 tested, 1.1% active; cancer stem cell-like cells viability, luminescence; AID 2717; in the data active = inhibition above about 75%; inconclusive = no clear call, values can overlap the other calls; tested in HMLE shEcad cells
T cruzi inh = T. cruzi replication inhibition; T. cruzi beta-gal in NIH3T3, luminescence, 90 h; inhibition, % (concentration not given with the values); 300,000 tested, 1.4% active;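 active = mean inhibition across valid replicates above about 55%, limit read from the data; inconclusive = mean below that limit but half or more replicates reach it; inactive = mean below it, under half of replicates reach it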;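 also: signal also drops with host cell toxicity which is not excluded here; higher percent means less beta-gal luminescence so fewer parasites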
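Incubation – ≥90 h infection period, 3 h prior cell attachment · System – NIH/3T3 fibroblasts plus reporter T. cruzi · Doses – compound pinned at 50 nL/well, DMSO · Read-out basis – percent inhibition of parasite-derived β-gal signal · Signal – luminescent β-galactosidase signal after 60 min lysis · Also added – 5000 T. cruzi trypomastigotes/well · Medium – Low-serum DMEM with 2% FBS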
Beta cell apopt = beta cell apoptosis inhibition; INS-1E cytokine-induced death, ATP luminescence, 48 h; percent of positive-control rescue, neutral wells zero; protection from apoptosis, % (concentration not given with the values); 300,000 tested, 0.8% active; AID 435005;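 active = Every replicate reaches about 75%, or at least half do and their mean reaches it too, limit read from the data; inconclusive = At least half of replicates reach the limit but their mean does not; inactive = Under half of replicates reach the limit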;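 also: higher means more ATP so stronger rescue from cytokine killing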
Bfl-1 A1 inh = inhibitors of the anti-apoptotic protein A1, read as caspase activation. 330,000 tested, 0.066% active. MEF A1-2A-BIM cells, Caspase-Glo 3/7 luminescence, 3 h; percent of clofoctol response, vehicle zero. caspase activation, % (no concentration beside the values);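 active = over half of replicate activation scores above 10%, or exactly half above 10 with the replicate mean above 10; inconclusive = replicate mean below 10 yet half the replicates above 10; inactive = over half of replicates below 10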
H9c2 TAG inh = reduces triacylglycerol accumulation in H9c2 cells; Nile Red lipid (TAG) fluorescence; cells loaded with 200 µM oleic acid; inhibition, % at 12.5 µM; 230,000 tested, 0.66% active; AID 651582;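 active = pattern-corrected inhibition of lipid staining of at least 50% with the nuclear-stain viability signal not falling by more than 50%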
Calb FLC = affects C. albicans growth with fluconazole; C. albicans CaCi-2 (fluconazole-resistant clinical isolate) + fluconazole, Alamar Blue growth, 48 h; growth inhibition, % (concentration not given with the values); 300,000 tested, 0.57% active;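 active = growth inhibition above about 58% in most replicates, limit read from the data, passing the limit was not always enough; inconclusive = exactly half the replicates above a set limit; inactive = most replicates below a set limit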;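 also: all wells also contain fluconazole at 8 µg/ml as a sub-toxic cotreatment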
Large screens that a line does not name were inactive.

O=C(N=C1N=C2C=CC(Br)=CN2Cc2ccccc21)c1ccc([N+](=O)[O-])cc1[N+](=O)[O-]	T cruzi inh 56.6
CN(CCc1ccccn1)Cc1ccc(Cl)cc1Cl	none (no result: H9c2 TAG inh)
CCOc1ccc(N(CC(=O)N/N=C/c2ccccn2)S(=O)(=O)c2ccc(Cl)cc2)cc1	none (no result: T cruzi inh)
CCOC(=O)c1ccccc1NC(=O)COC(=O)CCNS(=O)(=O)c1cccs1	none (no result: CSC inhib, T cruzi inh, Beta cell apopt, Bfl-1 A1 inh, Calb FLC)
O=C(Cn1ncc(Cl)c(Cl)c1=O)NCC1CCCCC1	CSC inhib 100, Bfl-1 A1 inh 10 (no result: T cruzi inh, H9c2 TAG inh, Calb FLC)
Cc1cc(=O)[nH]c(NN=Cc2c(Cl)cccc2Cl)n1	none (no result: CSC inhib, T cruzi inh, Beta cell apopt, Bfl-1 A1 inh, Calb FLC)
COc1ccc(CCC(=O)Nc2nccs2)cc1OC	none (no result: H9c2 TAG inh)
Cc1cc(OCCn2cnc3ccccc3c2=O)ccc1[N+](=O)[O-]	none (no result: H9c2 TAG inh)
Cc1ccc(S(=O)(=O)C(C#N)c2nc3ccccc3nc2N2CCN(C)CC2)cc1C (stereo not given)	Calb FLC 82.9
CC1(C)CC(=O)/C(=C(\O)CCCN2C(=O)c3ccccc3C2=O)C(=NCC(=O)O)C1	none
S=C1NC(C23CC4CC(CC(C4)C2)C3)=CC(c2ccc3c(c2)OCO3)N1 (stereo not given)	T cruzi inh 69.7
Cc1ccc(-c2csc3ncnc(N4CCN(Cc5ccccc5)CC4)c23)cc1	none (no result: H9c2 TAG inh)
Cc1ccc(C(=O)NC2c3ccccc3-c3ccccc32)cc1	CSC inhib 82.5 (no result: H9c2 TAG inh)
COc1ccc2c(c1)c(/C=N/Nc1nc3ccccc3[nH]1)c(C)n2C	Beta cell apopt 117.2, H9c2 TAG inh 50.4
COc1ccc(OCC(=O)Nc2ccc3c(c2)CCC3)cc1	none (no result: T cruzi inh, Calb FLC)
CC(=O)Nc1ccc(S(=O)(=O)c2ccc([N+](=O)[O-])cc2)cc1	T cruzi inh 70 (no result: H9c2 TAG inh)
Cc1ccc([N+](=O)[O-])cc1NC(=O)c1ccc(CSc2ccccc2)cc1	none (no result: H9c2 TAG inh)
Cc1ccccc1NC(=S)N(Cc1ccccc1)Cc1cccnc1	none
Cc1ccc(N/N=C/C=C/c2ccco2)cc1	T cruzi inh 73 (no result: Beta cell apopt)
O=[N+]([O-])c1ccc(N/N=C/c2c[nH]c3ccccc23)c(S(=O)(=O)Nc2ccc(Cl)cc2)c1	CSC inhib 101
CCC(CC)COC(=O)C(C#N)c1nc2ccccc2nc1N1CCN(CC)CC1 (stereo not given)	T cruzi inh 55.0 (no result: H9c2 TAG inh)
COc1ccccc1CC(=O)Nc1ccc(S(=O)(=O)N2CCOCC2)cc1	none (no result: H9c2 TAG inh)
NS(=O)(=O)c1cccc(NC(=S)NCc2ccc3c(c2)OCO3)c1	Calb FLC 116 (no result: T cruzi inh)
Cc1cc(C(F)(F)F)n2[nH]c(=O)c(N=Nc3ccccc3)c2n1	none
C/C(=N\NC(=O)c1cc(C)nc2ccccc12)c1ccccn1	CSC inhib 96, Beta cell apopt 104 (no result: T cruzi inh, Calb FLC)
COC(=O)c1ccc(CC2(C)C(=O)Nc3ccc(-c4cccc(C(F)(F)F)c4)cc32)o1 (stereo not given)	none (no result: CSC inhib, T cruzi inh, Beta cell apopt, Bfl-1 A1 inh, Calb FLC)
N#CCCN1CCCc2cc(N=Nc3ccc(C(F)(F)F)cc3)ccc21	H9c2 TAG inh 57.3
CCOC(=O)C1CCCN(Cc2ccc(OCc3ccccc3)cc2)C1 (stereo not given)	T cruzi inh 62.2
Cc1ccc(N(C(=O)CCl)C(C(=O)NC2CCCCC2)c2cccnc2)cc1C (stereo not given)	CSC inhib 88.3, Calb FLC inconclusive (no result: H9c2 TAG inh)
CC1CN(CCCCOc2cccc(Oc3ccccc3)c2)CC(C)O1 (stereo not given)	CSC inhib 195.1, T cruzi inh 55.9
Cc1ccc(C2CC(c3cccc(Cl)c3)n3nc(N)nc3N2)cc1 (stereo not given)	none
O=C(O)c1ccccc1C(c1ccc(O)cc1)c1ccc(O)cc1	none (no result: H9c2 TAG inh)
CC(C)(C)OC(=O)C[C@H]1C/C=C\C[C@H](CC(=O)NCCO)C(=O)NC[C@H](c2ccccc2)OC1=O	none (no result: CSC inhib, T cruzi inh, Calb FLC)
COc1cc(CNC(C)c2ccccc2)cc(Br)c1OCc1ccc(F)cc1 (stereo not given)	T cruzi inh 55.1, Beta cell apopt 113.4 (no result: H9c2 TAG inh)
